Results on five molecules are retold here after ChEMBL document CHEMBL1126152, “Fluoronaphthyridines as antibacterial agents. 4. Synthesis and structure-activity relationships of 5-substituted-6-fluoro-7-(cycloalkylamino)-1,4-dihydro-4-oxo-1,8- naphthyridine-3-carboxylic acids” (J Med Chem, 1992).

The nature of data set [1]: Max plasma concentration was measured by 40 mg/kg dose of peroral administration. Details: dose 40 mg/kg, route oral. It is filed as ADME, organism-based. The following applies: po. In outline: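 Mice were dosed orally at 40 mg/kg, and compound levels were measured in blood. Values came from duplicate or triplicate experiments and are stated as accurate to ±50%.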
Data set [2] in a line: (§1) Solubility was measured at PH - 7.2 buffer.
Data set [3] is described as follows: % dose recovered in mouse urine. As to conditions: % recovery.
For another data set, the system named is Bacteroides fragilis. Kind of data set: In vitro for antibacterial activity against […]. In kind it is functional. In outline:
(§2)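 MIC by serial 2-fold broth dilution in nutrient broth with an inoculum of 10^6 CFU/mL. Compound range was 0.0005–250 μg/mL. Plates were incubated 18 h at 37 °C. MIC was taken as the lowest concentration preventing visible growth.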

The next data set relates to Enterococcus faecalis. The data set can be described thus: In vitro for antibacterial activity against Enterococcus faecalis. It is filed as functional. A digest of the protocol:
as §2

The subject of data set [4] is Escherichia coli. The data set can be described thus: In vitro for antibacterial activity against Escherichia coli. In kind it is functional. In outline:
as §2

The subject of a further data set is Enterobacter cloacae. The data set can be described thus: In vitro for antibacterial activity against Enterobacter cloacae. In kind it is functional.
A further data set relates to Klebsiella pneumoniae. The data set can be described thus: In vitro for antibacterial activity against Klebsiella pneumoniae. In kind it is functional. In outline:
as §2

In another data set the test system is Morganella morganii. The data set can be described thus: In vitro for antibacterial activity against Morganella morganii. It is filed as functional. A digest of the protocol: as §2
Data set [5] concerns Pseudomonas aeruginosa. The data set can be described thus: In vitro for antibacterial activity against Pseudomonas aeruginosa. It is filed as functional. A digest of the protocol:
as §2

For data set [6], the system named is Pseudomonas aeruginosa. The data set can be described thus: animal or person. In kind it is functional. As to conditions: in Mus musculus, po, read-out: PD50.
In a further data set the test system is Proteus mirabilis. The data set can be described thus: In vitro for antibacterial activity against Proteus mirabilis. In kind it is functional. A digest of the protocol: as §2
The next data set concerns Staphylococcus. The data set can be described thus: Compound was tested for […] against Staphylococcus aureus A 15090 after oral administration of drug in mice. In kind it is functional. The following applies: read-out: PD50. A digest of the protocol:
(§3)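 Mouse protection test against systemic infection. Compound was dissolved in sterile water and given orally to female OF1-strain Swiss mice weighing 18–25 g, with five mice per group.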

Another data set concerns Serratia marcescens. Kind of data set: In vitro for antibacterial activity against Serratia marcescens. It is filed as functional. A digest of the protocol: as §2
In data set [7] the test system is Streptococcus pneumoniae. The data set can be described thus: Antibacterial activity against Streptococcus pneumoniae. In kind it is functional.
Data set [8] deals with Staphylococcus aureus. Kind of data set: Antibacterial activity against Staphylococcus aureus. It is filed as functional.
In data set [9] the test system is Streptococcus pneumoniae. Kind of data set: animal or person. In kind it is functional. As to conditions: in Mus musculus, po, read-out: PD50.
A short description of data set [10]: Partition coefficient (logD). The following applies: octanol/water.
Data set [11] in a line: in vivo. As to conditions: mouse, plasma.
Data set [12] is described as follows: in vivo. The following applies: mouse, plasma, T1/2.
The test system of data set [13] is Escherichia coli. The data set can be described thus: Compound was tested for […] against Escherichia coli A 15119 after oral administration of drug in mice. It is filed as functional. The following applies: read-out: PD50. A digest of the protocol: as §3
A short description of data set [14]: Lethal dose was determined in OF1-strain female Swiss mice after intra venous administration of the drug. The following applies: mouse, in vivo, iv.
Data set [15] can be described thus: Lethal dose was determined in OF1-strain female Swiss mice after oral administration of the drug. As to conditions: mouse, in vivo.
Data set [16] concerns Staphylococcus aureus. The data set can be described thus: animal or person. It is filed as functional. The following applies: in Mus musculus, po, read-out: PD50.
The species named for data set [17] is Mus musculus. The following applies: in vivo.
A short description of data set [18]: as §1. It is filed as physicochemical. In outline: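 Excess solid was shaken overnight at 22 °C in pH 7.2 buffer for injection, then filtered. The diluted filtrate was assayed by HPLC with UV detection.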
In data set [19] the test system is Escherichia coli. The data set can be described thus: Compound was tested for […] against Escherichia coli A 15119 after oral administration of drug in mice, value in the parenthesis indicates 95% confidence limits. In kind it is functional. The following applies: read-out: PD50. A digest of the protocol: as §3
Data set [20] deals with Pseudomonas aeruginosa. The data set can be described thus: Compound was tested for […] against Pseudomonas aeruginosa A 9843 after oral administration of drug in mice, value in the parenthesis indicates 95% confidence limits. In kind it is functional. The following applies: read-out: PD50. A digest of the protocol: as §3
The species named for data set [21] is Mus musculus. As to conditions: in vivo. This is another data set of the same source.
The test system of data set [22] is Streptococcus pneumoniae. Kind of data set: Compound was tested for efficacy on systemic infection against Streptococcus pneumoniae A 9585 after oral administration of drug in mice, value in the parenthesis indicates 95% confidence limits.

Molecules are shown by their SMILES. In brackets after ≈: the same amount, converted by molar mass. Some results are limits rather than exact numbers.

Take `Cc1c(F)c(N2CC[C@H](N)C2)nc2c1c(=O)c(C(=O)O)cn2C(C)(C)C`: the Cmax (in data set [1]; in the data set “in vivo [11]”) was 7 µg/mL each time. The solubility (commonly the dissolved amount per volume that the medium holds) in data set [2] was determined as 0.57 mg/mL (≈ 1570 µM). Further, the dose excreted in data set [3] was 7%. Also, the minimal inhibitory concentration (MIC) (usually the lowest concentration found to suppress growth) in the data set with Bacteroides fragilis turned out to be 4 mg/L (≈ 11 µM); against Enterococcus faecalis, 0.13 mg/L (≈ 0.359 µM); with Escherichia coli [4], 0.004 mg/L (≈ 0.011 µM); in the data set with Enterobacter cloacae, 0.03 mg/L (≈ 0.0828 µM); with Klebsiella pneumoniae, 0.03 mg/L (≈ 0.0828 µM); against Morganella morganii it was 0.06 mg/L (≈ 0.166 µM). Also, the MIC with Pseudomonas aeruginosa [5] amounted to 1 mg/L (≈ 2.76 µM); with Proteus mirabilis it was 0.06 mg/L (≈ 0.166 µM); against Serratia marcescens it was 0.13 mg/L (≈ 0.359 µM); in the data set with Streptococcus pneumoniae [7], 0.25 mg/L (≈ 0.69 µM); in the data set with Staphylococcus aureus [8], 0.004 mg/L (≈ 0.011 µM). Moreover, the ED50 in the data set on Pseudomonas aeruginosa [6] is 25 mg/kg; in the data set on Staphylococcus, 4.1 mg/kg; with Streptococcus pneumoniae [9], greater than 25 mg/kg. In addition, in [10], the log distribution coefficient (logD) (commonly the decadic logarithm of the distribution of all forms, ionised or not, between an organic phase and buffer at a given pH) amounted to 1.14. The half-life (as a rule, the time in which the quantity being followed falls by half) in “in vivo [12]” turned out to be 2.83 h.

Regarding `O=C(O)c1cn(C2CC2)c2nc(N3CCNCC3)c(F)cc2c1=O`, the ED50 in the data set with Escherichia coli [13] stood at 0.4 mg/kg; in the data set on Pseudomonas aeruginosa [6], 3.6 mg/kg; in the data set on Staphylococcus, 7 mg/kg. The minimal inhibitory concentration (MIC) was 8 mg/L (≈ 24.1 µM) against Enterococcus faecalis; 0.03 mg/L (≈ 0.0903 µM) with Escherichia coli [4]; 0.06 mg/L (≈ 0.181 µM) in the data set on Enterobacter cloacae; 0.06 mg/L (≈ 0.181 µM) with Klebsiella pneumoniae; 0.06 mg/L (≈ 0.181 µM) in the data set on Morganella morganii; 0.5 mg/L (≈ 1.5 µM) with Pseudomonas aeruginosa [5]. Further, the minimal inhibitory concentration (MIC) in the data set on Proteus mirabilis, against Serratia marcescens and against Staphylococcus aureus [8] was 0.25 mg/L (≈ 0.752 µM) in each case.

In data set [2], `CN[C@H]1CCN(c2nc3c(c(C)c2F)c(=O)c(C(=O)O)cn3-c2ccc(F)cc2F)C1` registered a solubility of 0.01 mg/mL (≈ 23.1 µM). The MIC in the data set on Bacteroides fragilis is 2 mg/L (≈ 4.63 µM); against Enterococcus faecalis, 0.25 mg/L (≈ 0.578 µM); in the data set with Escherichia coli [4], 0.016 mg/L (≈ 0.037 µM); against Enterobacter cloacae, 0.03 mg/L (≈ 0.0694 µM); in the data set on Klebsiella pneumoniae, 0.016 mg/L (≈ 0.037 µM); in the data set on Morganella morganii, 0.06 mg/L (≈ 0.139 µM). Besides, the MIC was determined as 1 mg/L (≈ 2.31 µM) in the data set with Pseudomonas aeruginosa [5]; 0.13 mg/L (≈ 0.301 µM) in the data set with Proteus mirabilis; 0.25 mg/L (≈ 0.578 µM) against Serratia marcescens; 0.06 mg/L (≈ 0.139 µM) in the data set on Streptococcus pneumoniae [7]; 0.008 mg/L (≈ 0.0185 µM) in the data set with Staphylococcus aureus [8]. The ED50 with Escherichia coli [13] worked out at 2.7 mg/kg; in the data set on Pseudomonas aeruginosa [6], 1.8 mg/kg; in the data set with Staphylococcus aureus [16] it was 1.8 mg/kg; in the data set on Streptococcus pneumoniae [9], 4.1 mg/kg. Further, the results for the median lethal dose (LD50) in data set [14] and in [15] were 94 mg/kg and 2500 mg/kg, respectively. Moreover, the logD in data set [10] came to 1.38. Moreover, the AUC – broadly, the area under the concentration-time curve, a measure of exposure – in the data set listed under Mus musculus [17] was found to be 32 µg·h/mL.

In the case of `CCn1cc(C(=O)O)c(=O)c2c(C)c(F)c(N3CC[C@H](N)C3)nc21`, the solubility in data set [18] came to 0.03 mg/mL (≈ 89.7 µM). Also, the MIC in the data set with Enterococcus faecalis amounted to 2 mg/L (≈ 5.98 µM); against Escherichia coli [4] it was 0.002 mg/L (≈ 0.00598 µM); against Enterobacter cloacae, 0.008 mg/L (≈ 0.0239 µM); with Klebsiella pneumoniae it was 0.016 mg/L (≈ 0.0479 µM); against Morganella morganii it was 0.03 mg/L (≈ 0.0897 µM); in the data set on Pseudomonas aeruginosa [5], 1 mg/L (≈ 2.99 µM). In addition, the minimal inhibitory concentration (MIC) in the data set on Proteus mirabilis came to 0.13 mg/L (≈ 0.389 µM); in the data set on Serratia marcescens, 0.13 mg/L (≈ 0.389 µM); in the data set with Streptococcus pneumoniae [7], 0.5 mg/L (≈ 1.5 µM); in the data set with Staphylococcus aureus [8] it was 0.016 mg/L (≈ 0.0479 µM).

`CC(C)(C)n1cc(C(=O)O)c(=O)c2cc(F)c(N3CC4CC3CN4)nc21` (stereo not given) registered a solubility in data set [2] of 0.08 mg/mL (≈ 222 µM). In [3], this molecule returned a dose excreted of 34%. In addition, the minimal inhibitory concentration (MIC) worked out at 4 mg/L (≈ 11.1 µM) in the data set with Bacteroides fragilis; 0.5 mg/L (≈ 1.39 µM) with Enterococcus faecalis; 0.008 mg/L (≈ 0.0222 µM) in the data set with Escherichia coli [4]; 0.02 mg/L (≈ 0.0555 µM) with Enterobacter cloacae; 0.02 mg/L (≈ 0.0555 µM) against Klebsiella pneumoniae; 0.06 mg/L (≈ 0.166 µM) against Morganella morganii. The MIC in the data set with Pseudomonas aeruginosa [5] turned out to be 0.25 mg/L (≈ 0.694 µM); with Proteus mirabilis it was 0.06 mg/L (≈ 0.166 µM); against Serratia marcescens, 0.06 mg/L (≈ 0.166 µM); with Streptococcus pneumoniae [7] it was 0.13 mg/L (≈ 0.361 µM); with Staphylococcus aureus [8], 0.003 mg/L (≈ 0.00832 µM). Moreover, the ED50 is 1.8 mg/kg in the data set with Escherichia coli [19], 4.7 mg/kg in the data set on Pseudomonas aeruginosa [20] and 1.6 mg/kg with Staphylococcus aureus [16]. Also, the LD50 (usually the dose expected to kill half of the subjects tested) was 303 mg/kg in [14] and 5000 mg/kg in [15]. The same molecule yielded a T1/2 in the data set listed under Mus musculus [21] of 1.58 h. The highest level in “in vivo [11]” (Cmax) was 10 µg/mL. Also, the half-life in “in vivo [12]” amounted to 1.6 h. Further, the PD50 in the data set on Streptococcus pneumoniae [22] worked out at 29.7 mg/kg.
